Apaf1 inhib: inhibitors of human Apaf-1 apoptosome, primary screen, biochemical, DEVD-Rh110 fluorescence, uHTS. inhibition, % at 20 µM. actives 0.71% (n = 330,000). AID 489030, 2010. Apoptotic protease-activating factor 1 (Homo sapiens), O14727. reconstituted apoptosome caspase-3 activity; active = inhibition of at least 40% at 20 µM;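 also: plate controls were DMSO wells for no effect and DEVD-CHO caspase inhibitor wells for full effect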
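Material: biochemical Apaf-1 apoptosome reconstitution. Medium: Hepes buffer, pH 7.5. Also added: cytochrome c activation, bis-DEVD rhodamine 110 substrate. Timing: 30 min compound preincubation, 50 min activation, room temperature. Measured by: rhodamine 110 fluorescence at Ex 480/Em 540 nm.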
UBC13 inh: UBC13 polyubiquitin chain formation inhibitors, primary screen, biochemical, TR-FRET, uHTS; Ubiquitin-conjugating enzyme E2 N (Homo sapiens), P61088; actives 0.47% (n = 330,000); inhibition, % at 20 µM; in the data active = inhibition above about 45%, passing the limit was not always enough
TMEM16A act: TMEM16A chloride channel activators or potentiators, primary screen, cell-based, HTS | B-score at 10 µM | HEK293 TMEM16A/YFP-H148Q/I152L, iodide quench fluorescence; active compounds read low | Anoctamin-1 (Mus musculus), Q8BHY3 | AID 623877, 2012 | actives 0.3% (n = 340,000);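 active = fluorescence-ratio B-score plate-corrected deviation score at least 3 library SD below zero, with starting fluorescence score within 5 deviations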;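 also: channel opened by trigger with iodide after compound preincubation; score built on the fluorescence ratio of max minus min over baseline; more negative score means more quench and so TMEM16A activation or potentiation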
Target sequence (Q8BHY3 whole entry, looked up): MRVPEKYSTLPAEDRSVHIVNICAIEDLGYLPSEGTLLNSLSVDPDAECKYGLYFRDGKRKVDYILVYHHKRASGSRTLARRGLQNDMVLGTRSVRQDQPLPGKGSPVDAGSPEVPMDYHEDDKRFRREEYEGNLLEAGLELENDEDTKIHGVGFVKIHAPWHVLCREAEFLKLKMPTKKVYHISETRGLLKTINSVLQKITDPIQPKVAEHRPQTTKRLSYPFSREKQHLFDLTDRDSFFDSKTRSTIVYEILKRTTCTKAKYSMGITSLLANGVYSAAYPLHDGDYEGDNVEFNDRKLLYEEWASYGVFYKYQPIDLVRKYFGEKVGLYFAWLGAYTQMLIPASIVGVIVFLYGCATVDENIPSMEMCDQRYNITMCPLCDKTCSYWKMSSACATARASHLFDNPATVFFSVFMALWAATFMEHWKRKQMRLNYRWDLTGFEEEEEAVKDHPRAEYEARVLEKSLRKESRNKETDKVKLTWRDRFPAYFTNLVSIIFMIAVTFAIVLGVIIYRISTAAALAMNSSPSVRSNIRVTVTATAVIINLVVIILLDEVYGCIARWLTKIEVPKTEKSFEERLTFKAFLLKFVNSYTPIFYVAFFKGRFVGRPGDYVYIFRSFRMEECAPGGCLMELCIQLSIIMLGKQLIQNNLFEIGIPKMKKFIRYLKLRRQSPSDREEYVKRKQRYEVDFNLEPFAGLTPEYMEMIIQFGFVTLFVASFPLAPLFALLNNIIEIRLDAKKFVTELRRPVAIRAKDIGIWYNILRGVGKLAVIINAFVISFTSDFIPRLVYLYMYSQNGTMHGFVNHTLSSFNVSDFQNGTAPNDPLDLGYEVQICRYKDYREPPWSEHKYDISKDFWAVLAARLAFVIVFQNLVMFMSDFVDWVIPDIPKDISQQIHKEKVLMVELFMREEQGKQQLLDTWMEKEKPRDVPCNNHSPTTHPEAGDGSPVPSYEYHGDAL
DNA FID counter: compounds displacing fluorescent DNA intercalator, primary screen, artefact control for HCV NS3 helicase inhibitor project, biochemical, FID fluorescence. DNA fluorescent intercalator displacement. inhibition, % at 7.9 µM. actives 0.17% (n = 290,000). AID 1845, 2009; in the data active = inhibition above about 37%;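 also: 0% = vehicle and 100% = reference compound; higher means more ethidium bromide displaced from hairpin DNA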
ANO1 block: TMEM16A chloride channel inhibitors, primary screen, cell-based, HTS; AID 588511, 2011; HEK293 TMEM16A/YFP iodide influx fluorescence, ionomycin; normalized B-score (activity score, 25-100; higher = stronger inhibition) at 10 µM; actives 1.2% (n = 310,000); Anoctamin-1 (Mus musculus), Q8BHY3;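 active = ratio plate-corrected score three or more library SD toward inhibition, starting fluorescence score within five deviations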;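 also: score derived from kinetic fluorescence span divided by baseline fluorescence per well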
Apaf-1 inh conf2: Apaf-1 inhibitors, single-dose retest, confirmation, biochemical, fluorescence, DEVD-Rh110, 20 µM | shares compounds with Apaf1 inhib | reconstituted apoptosome, caspase-3 DEVD-Rh110 fluorescence | inhibition, % at 20 µM | actives 25% (n = 1,800) | AID 504614, 2011;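 active = mean inhibition of at least 40% at 20 µM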;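 also: plate controls were DMSO wells for no effect and DEVD-CHO caspase inhibitor control wells for full effect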
Rh110 interf inh: Rh110 fluorescence interference by putative Apaf-1 inhibitors, confirmation, artefact control for Apaf-1 inhibitor project, biochemical, 20 µM; shares compounds with Apaf1 inhib; quenched caspase reaction; activation (fluorescence interference), % at 20 µM; 1,800 tested, under 10 active;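 active = signal rise of 40% or more at 20 µM, treated as a fluorescence artifact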
Fluor interf inh: fluorescence interference of Apaf-1 inhibitor hits, dose response, artefact control for Apaf-1 inhibitor project; shares compounds with Apaf1 inhib; fluorescence interference counterscreen, Apaf-1 assay format; IC50, µM; 460 tested, under 10 active; call rule not given here
The depositor's hits bear a star; i = inactive; . = no result shown. The list is not random: actives were taken first. Their share in the collection is about 2.4%.

SMILES	Apaf1 inhib	UBC13 inh	TMEM16A act	DNA FID counter	ANO1 block	Apaf-1 inh conf2	Rh110 interf inh	others
COc1ccccc1OCC(=O)NCCNC(=O)COc1ccccc1OC	-29	3	i	-17	i	.	.
COc1cc2[nH]c(=S)nc(NC3CCCCCC3)c2cc1OC	2	36	i	-16	i	.	.
Cc1cccc(N2CCN(C(=O)c3ccc4nc(-c5ccco5)c(-c5ccco5)nc4c3)CC2C)c1 (stereo not drawn)	60*	-32	i	-31	i	22	-1
CC(=O)NC1=C(N(C)C2CCS(=O)(=O)C2)C(=O)c2ccccc2C1=O (stereo not drawn)	54*	-51	i	-3	i	67*	9	Fluor interf inh=>100
O=C(O)CN1C(=O)/C(=C\c2ccccc2OCc2ccc(F)cc2)SC1=S	7	-6	i	2	i	.	.
Cc1[nH]n(-c2ccccc2)c(=O)c1/C=N/Nc1nncc(-c2ccccc2)n1	81*	-37	i	-11	i	89*	10	Fluor interf inh=>100
Cc1cc(C)c(C#N)c(Oc2ccccc2Br)n1	4	-22	i	-2	i	.	.
Clc1ccccc1-c1nn2c(-c3ccncc3)nnc2s1	47*	7	i	5	i	63*	0	Fluor interf inh=>100
Cc1ccc2[nH]c(=O)c(C(c3nnnn3CC3CCCO3)N3CCc4ccccc4C3)cc2c1 (stereo not drawn)	66*	0	i	-1	i	17	9
COc1ccc(-c2sc3ccccc3c2-c2ccc(O)cc2)cc1	26	28	i	.	.	.	.
Cc1ccc(NC(=S)Nc2cccc3cnccc23)cc1C	53*	-48	i	-3	i	23	11
CCCCc1ccc(Nc2nc(CCC)cc(=O)[nH]2)cc1	40*	11	i	-10	i	34	5
N#CC1=C2SCN(Cc3ccccc3)CN2C(=O)CC1c1cccs1 (stereo not drawn)	78*	-16	i	-7	i	17	-8
COc1ccc(CCNC(=O)C(=O)NCC2CCCN2S(=O)(=O)c2ccc(OC)cc2)cc1 (stereo not drawn)	61*	-2	i	.	i	12	11
Cc1ccc(S(=O)(=O)N2CCCN(c3nccc(C(F)(F)F)n3)CC2)cc1	13	0	i	-18	i	.	.
CC(=O)c1sc(NS(=O)(=O)c2ccc(C)cc2)nc1-c1ccccc1	13	-17	i	-24	i	.	.
CCOC(=O)C(=CNc1ccc(N2CCCCC2)c(S(=O)(=O)Nc2ccccc2OC)c1)C(=O)OCC	.	.	i	.	.	.	.
COc1ccc(C(C)NS(=O)(=O)Cc2ccccc2)cc1 (stereo not drawn)	1	-1	i	-3	i	.	.
CCOc1cc(C2C(C(C)=O)=C(O)C(=O)N2CCc2c[nH]c3ccccc23)ccc1O (stereo not drawn)	49*	16	i	-25	i	12	9
CC(C)C(=O)NC(c1cccs1)c1cc([N+](=O)[O-])c2cccnc2c1O (stereo not drawn)	68*	-68	i	-9	i	35	5
Cn1c(CCN2CCN(c3ccccn3)CC2)nc2cc(NC(=O)COc3ccc(Cl)cc3)ccc21	22	8	i	12	i	.	.
COc1ccc(NC(=O)COC(=O)CCc2ccccc2)c(OC)c1	0	-4	i	-25	i	.	.
COc1ccc(-c2n[nH]c(C)c2-c2ccc(Cl)cc2)c(O)c1	25	18	i	-5	i	.	.

Screens (PubChem BioAssay)
